Screening data deposited in PubChem BioAssay by Broad Institute.
FGF22 binding: shifts melting point of recombinant human FGF22 | recombinant FGF22 thermal shift, SYPRO orange fluorescence; percent of sucrose octasulfate shift, DMSO zero | activity (Tm shift, normalised), % at 9.99 µM | Q9HCT0 | 340,000 compounds, 1.5% hits | AID 651658;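 active means mean Tm shift, scaled 0 neutral to 100 positive control, at about 1.3% or above, every replicate too, limit read from the data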
ERAP1 HTS inh: ERAP1 (human) enzyme inhibition. inhibition, % at 10.7 µM. 340,000 compounds, 0.15% hits. Q9NZ08. recombinant ERAP1, Leu-AMC fluorescence, 60 min;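 active means mean replicate inhibition of at least 30%, or all replicates individually reaching that 30% level; inactive means mean below 30% and not every replicate reaching it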;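 further: 0% = neutral control wells and 100% = L-leucinethiol positive control wells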
Target sequence (Q9NZ08 whole entry, looked up): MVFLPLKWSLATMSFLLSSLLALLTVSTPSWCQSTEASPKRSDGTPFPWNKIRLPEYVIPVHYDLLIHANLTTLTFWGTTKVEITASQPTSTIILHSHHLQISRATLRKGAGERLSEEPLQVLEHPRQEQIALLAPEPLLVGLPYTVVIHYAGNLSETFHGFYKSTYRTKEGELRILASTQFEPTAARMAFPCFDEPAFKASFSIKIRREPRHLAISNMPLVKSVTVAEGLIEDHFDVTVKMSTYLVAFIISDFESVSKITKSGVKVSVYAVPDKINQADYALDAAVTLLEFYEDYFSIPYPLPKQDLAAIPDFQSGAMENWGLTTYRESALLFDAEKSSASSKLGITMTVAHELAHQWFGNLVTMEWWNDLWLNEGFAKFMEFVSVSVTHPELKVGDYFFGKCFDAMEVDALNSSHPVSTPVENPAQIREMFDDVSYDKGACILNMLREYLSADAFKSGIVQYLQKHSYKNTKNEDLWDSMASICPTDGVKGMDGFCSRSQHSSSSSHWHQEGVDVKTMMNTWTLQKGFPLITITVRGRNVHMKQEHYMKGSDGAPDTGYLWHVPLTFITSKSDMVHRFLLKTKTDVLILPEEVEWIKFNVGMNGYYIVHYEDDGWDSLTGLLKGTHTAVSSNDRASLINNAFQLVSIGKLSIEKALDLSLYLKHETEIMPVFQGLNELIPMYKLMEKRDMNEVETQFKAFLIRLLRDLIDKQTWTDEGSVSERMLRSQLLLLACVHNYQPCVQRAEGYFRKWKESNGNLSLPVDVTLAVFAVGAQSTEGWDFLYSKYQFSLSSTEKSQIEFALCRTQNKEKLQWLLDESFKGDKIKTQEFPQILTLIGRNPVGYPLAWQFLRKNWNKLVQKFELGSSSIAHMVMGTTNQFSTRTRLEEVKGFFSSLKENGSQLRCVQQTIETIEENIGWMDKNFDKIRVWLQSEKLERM
Ecoli rRNA inh: inhibitors of bacterial rRNA selective over humanized ribosomes | E. coli WT GFP vs humanized-ribosome RFP mutants, fluorescence, 24 h; hits give low values; DMSO median 0, no signal -100 | GFP signal change (wild-type ribosome), % (concentration not given with the values) | 350,000 compounds, 1.6% hits | AID 720706;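 active means significant combined selectivity score with lowered wild-type GFP, culture density cut under 30%, mutant RFP and density less affected; inactive means any of these conditions unmet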
Cneo AK release: Cryptococcus neoformans lysis via adenylate kinase release; C. neoformans lysis, adenylate kinase release luminescence, 4 h; normalised: neutral wells 0, clomiphene wells 100; lysis activity, % at 15 µM; 360,000 compounds, 0.2% hits;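 active means mean lysis activity across replicates of at least 80%, whatever share of replicates individually reach that level; inactive means mean lysis activity below 80%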
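Material – log-phase Cryptococcus neoformans yeast cells · Input – 5 × 10^6 yeast cells/mL · Medium – fresh YPD growth medium · Doses – single compound concentration per well · Timing – static 4 h at 37 °C with compound, 1 h detection · Detection – adenylate kinase release luminescence · Read-out – signal increase indicating cell lysis · Control set – Clomiphene as positive lysis control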
HIV Env fusion: inhibitors of HIV Env-mediated cell fusion | 360,000 compounds, 1.1% hits | HeLa-JRFL Env/CEM21 cell fusion, luciferase | inhibition, % at 12.3 µM;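 active means mean replicate inhibition score of at least 50 and every replicate individually at or above 50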;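 further: 0% = plate neutral controls and 100% = maraviroc near 300 nM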
PGC1a acetyl inh: modulators of PGC1a acetylation. U2OS PGC1a acetylation, AlphaScreen anti-acetyl-lysine; with virally co-expressed GCN5 acetyltransferase. inhibition, % at 15.6 µM. 350,000 compounds, 0.17% hits. AID 651687;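 active means every replicate shows inhibition of at least 40%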;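 further: 0% = neutral control wells and 100% = positive control wells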
* hit, by the source's call; nt = no result given; [ ] = dose if it differs, or a comment. An excerpt weighted towards active compounds, which were near 3.5% of everything screened.

SMILES | FGF22 binding | ERAP1 HTS inh | Ecoli rRNA inh | Cneo AK release | HIV Env fusion | PGC1a acetyl inh
Cc1ccc(C(=O)NCC(c2ccco2)N2CCOCC2)cc1 (stereo not given) | -0.1 | -3.5 | 1.2 | -1.0 | 13.0 | nt
CCOc1ccc(NC(=O)CN2C(=O)c3ccccc3C2=O)cc1 | -0.1 | -0.2 | 21.6 | -0.8 | 3.3 | nt
CO[C@H]1CN(C)C(=O)c2cc(NS(=O)(=O)c3ccc(C)cc3)ccc2OC[C@H](C)N(C)C[C@H]1C | -0.4 | 0.7 | -0.8 | 115.7* | nt | -16.4
CCCN(CC(=O)Nc1ccccc1C)C(=O)c1ccc(S(=O)(=O)N2CCCCCC2)cc1 | 0.2 | 0.8 | -1.6 | 2.6 | nt | -3.7
Cc1noc(NS(=O)(=O)c2ccc(NC(=O)c3cc(S(=O)(=O)N(C)c4ccccc4)ccc3Cl)cc2)c1C | 0.3 | -11.7 | -35.1 | -1.3 | -9.3 | 18.3
CSCCC(C(=O)N1CC2(C)CC1CC(C)(C)C2)N1C(=O)c2ccccc2C1=O (stereo not given) | nt | nt | nt | -0.6 | 33.9* | 6.0
O=C(NC1CCCC1)c1cc(-c2cccc(Cl)c2)on1 | -0.2 | 4.6 | -56.8 | -1.6 | -48.4 | -10.0
COC(=O)c1ccc(COc2ccc(/C=N/NC(N)=S)cc2)o1 | 0.1 | -8.9 | -28.6* | -0.9 | -0.5 | 2.4
CN(c1cccc(NC(=O)CSc2ccc(Cl)cc2)c1)S(C)(=O)=O | nt | nt | nt | 0.8 | 61.1* | 3.1
CC(C)NC(=O)N(C)C[C@@H]1OCCCC[C@H](C)Oc2ccc(NC(=O)c3ccccc3)cc2C(=O)N([C@H](C)CO)C[C@H]1C | 0.1 | -2.2 | -2.2 | 90.9* | 17.9[16.7 µM] | -2.4
Cc1cc(Cl)c2oc(C(=O)N3CCN(c4cnccn4)CC3)c(C)c2c1 | 0.0 | -0.5 | 2.2 | nt | -32.7 | nt
COc1cccc(Cl)c1NC(=O)N1CCc2c([nH]c3ccccc23)C1C(F)(F)F (stereo not given) | -0.2 | nt | -15.2 | nt | 83.4* | nt
FC(F)(F)c1ccc(Sc2n[nH]c(C(F)(F)F)n2)nc1 | 0.1 | 5.0 | -0.7 | -0.2 | 3.7 | 6.4
CCC(=O)N(C)C[C@@H]1Oc2cc(C#Cc3ccccc3)ccc2S(=O)(=O)N([C@@H](C)CO)C[C@H]1C | -0.3 | 1.1 | -11.4 | -1.8 | 59.3*[16.7 µM] | -1.6
O=C(c1ccco1)N1CCN(Cc2ccc(F)cc2Cl)CC1 | -0.2 | -0.7 | 1.7 | 1.9 | 8.4 | 3.6
CCCCC(=O)NNC(=O)N1c2ccccc2Sc2ccccc21 | -0.1 | 0.1 | 1.2 | -4.2 | 13.2 | -7.2
COCCn1c(SCC(=O)NC(=O)NC(C)(C)C)nc2ccccc21 | nt | nt | nt | -0.1 | 122.8* | -1.6
CC(=O)N1CCN(c2ccc([N+](=O)[O-])cc2C#N)CC1 | 0.4 | 5.2 | 16.6 | 2.7 | -3.1 | 11.2
COc1cccc(C2=Nc3cccc4cccc(c34)N2)c1 | -0.8 | -2.0 | nt | -0.5 | -18.9 | 4.6
Cc1onc(-c2ccccc2)c1C(=O)N/N=C(\N)COc1ccc(Cl)cc1 | nt | nt | nt | -0.4 | 19.7 | 3.8
COc1ccccc1CC(=O)c1ccccc1OC | 43.5* | 0.5 | -7.8 | 0.4 | 4.7 | 14.5
COCC#Cc1cnc2c(c1)C(=O)N([C@@H](C)CO)C[C@@H](C)[C@H](CN(C)Cc1ccccc1F)O2 | nt | nt | 2.1 | nt | 18.3[16.7 µM] | -5.0
Cn1ncc2c(O/N=C(\N)c3ccc(C(C)(C)C)cc3)ncnc21 | nt | nt | nt | 3.4 | nt | 95.9*
Cc1cc(C)n(Cc2ccc(NC(=O)c3ccc(COc4ccccc4Br)cc3)cc2)n1 | nt | nt | nt | 2.2 | 78.7* | -0.2
OC1(c2ccccc2F)CCN(Cc2nnnn2Cc2ccc(F)cc2)CC1 | 0.4 | 1.7 | -20.9* | 1.5 | -11.9 | 9.8
SMILES | FGF22 binding | ERAP1 HTS inh | Ecoli rRNA inh | Cneo AK release | HIV Env fusion | PGC1a acetyl inh
O=C(COC(=O)/C=C/c1ccc(F)cc1)NCc1ccco1 | 43.4* | 5.9 | nt | 0.1 | -0.4 | -3.1
Nc1[nH]nc2nc(N3CCOCC3)nc(-c3ccccc3)c12 | nt | nt | nt | -1.0 | 67.1* | 8.6
Cc1ccccc1-n1c(C)nnc1SCC(=O)N(C)C1CCS(=O)(=O)C1 (stereo not given) | -0.7 | 1.0 | 15.0 | nt | -5.6 | 12.8
Cc1ccnc2nc(C(=O)Nc3nnc(-c4ccc(Cl)cc4)o3)nn12 | -0.1 | -1.6 | 1.6 | -4.5 | -7.6 | -0.6
COc1cccc(-n2c(SC)nnc2-c2c[nH]c3ccccc23)c1 | -0.1 | 8.4 | -9.7 | -0.1 | 16.8 | nt
CC1CCc2c(sc(NC(=O)c3cccs3)c2C(=O)O)C1 (stereo not given) | -0.3 | 3.8 | -11.3 | nt | 11.3 | nt
O=C(CSc1ccncc1)Nc1ccc2ccccc2c1 | 0.0 | -1.7 | -31.3* | nt | -9.9 | -9.0
C/C(=N/OC(=O)c1ccc(C)cc1)c1cccs1 | nt | nt | nt | -5.6 | nt | 1.9
C[C@H]1CCCCO[C@H](CN(C)C(=O)Nc2ccc(F)cc2)[C@@H](C)CN([C@@H](C)CO)C(=O)c2cc(NS(=O)(=O)c3ccc(Cl)cc3)ccc2O1 | nt | 2.0 | -1.9 | 84.7* | 3.3[16.7 µM] | 15.5
Cc1csc(SC(C)C(=O)NCc2ccc3c(c2)OCO3)n1 (stereo not given) | 0.1 | 2.0 | 8.9 | 1.1 | 25.7 | 7.7
COc1ccc(S(=O)(=O)N(C)C[C@H]2Oc3cc(C4=CCCC4)ccc3S(=O)(=O)N([C@@H](C)CO)C[C@H]2C)cc1 | -0.1 | -3.5 | 0.0 | -3.7 | 68.9*[16.7 µM] | 2.7
COc1ccc(Cn2nnnc2C(c2cc3cc(C)ccc3[nH]c2=O)N2CCN(C)CC2)cc1 (stereo not given) | 43.5* | -2.0 | 12.1 | nt | -2.3 | nt
O=C(Nc1nc(-c2ccccc2)ns1)c1cccs1 | -0.1 | 2.3 | -37.5* | 20.2 | nt | 5.4
C[C@@H]1CCCCO[C@H](CN(C)C(=O)c2ccccc2)[C@@H](C)CN([C@H](C)CO)C(=O)c2cc(NC(=O)Nc3ccc(C(F)(F)F)cc3)ccc2O1 | 0.2 | -1.5 | 3.7 | -2.4 | -8.8[16.7 µM] | 9.7
O=C(N/N=C/c1ccc(O)cc1)c1cc(C23CC4CC(CC(C4)C2)C3)[nH]n1 | -0.5 | -5.2 | -32.3* | nt | 15.2 | 0.1
COC(=O)C1=C(C)N(C)C(=NCc2ccc3c(c2)OCO3)NC1c1cccc(C(F)(F)F)c1 (stereo not given) | -0.2 | -0.5 | 0.7 | nt | 20.0 | nt
COc1ccc2c(c1)[C@]1(C(=O)N2C)C2=C(CCCC2=O)Oc2cc(C)oc(=O)c21 | 43.3* | -1.3 | 9.2 | nt | 64.7* | nt
CN(/N=C/c1cc(Cl)ccc1O)C1=NS(=O)(=O)c2ccccc21 | -0.1 | -1.6 | -21.2* | 3.2 | 8.1 | 3.2
COC(=O)C[C@H]1C=C[C@H](NC(=O)Nc2ccc(C(F)(F)F)cc2)[C@H](CO)O1 | 0.1 | -1.2 | -7.1 | -11.9 | -28.5[16.7 µM] | 11.7
COc1ccccc1NC(=O)N[C@H]1CC[C@H](CCn2cc(-c3ccccc3)nn2)O[C@H]1CO | -0.2 | -0.1 | -4.1 | -1.3 | -7.4[16.7 µM] | -4.2
CCN(CC)c1ccc(NC(=O)CN2CCN(CC(=O)Nc3ccccc3F)CC2)cc1 | nt | nt | nt | 0.4 | nt | -19.0
